Assay results as given in ChEMBL document CHEMBL5724801, “EUbOPEN Chemogenomics Library - Multiplex” (2024).
Where “and” joins values, the source holds several entries; their conditions need not be identical. Equal values may be shown once.

Test system: HEK-293T
Assay: Multiplex assay against HEK293T
Assay type: toxicity, cell-based
Conditions: human
Outline: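 At seeding, live cells were stained with Hoechst33342, BioTracker Green Microtubule Cytoskeleton Dye, MitoTracker Red and Annexin V Alexa Fluor 680. After compound addition they were imaged on a CQ1 microscope at 37°C and 5% CO2, and CellPathfinder machine-learning gating sorted them into Hoechst high-intensity objects or normal cells, with normal cells further split into healthy, pyknosed or fragmented nuclei and pyknosed cells into mitotic or apoptotic. Tubulin, mitochondrial-mass and membrane-permeability phenotypes are given as per cents of cells with healthy nuclei.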

[1] = 12 h, 1 µM, compound concentration 1 uM
[2] = 12 h, 10 µM, compound concentration 10 uM
[3] = 24 h, 1 µM, compound concentration 1 uM
[4] = 24 h, 10 µM, compound concentration 10 uM
[5] = 48 h, 1 µM, compound concentration 1 uM
[6] = 48 h, 10 µM, compound concentration 10 uM

In the case of `Cc1c(-c2cc(-c3ccccc3Cl)no2)cnn1C1CCNCC1.Cl`, the “Population Apoptotic (%)” value [1] is reported as 10.39% and 11.29%, the “Population Fragmented Nuclei (%)” value [1] is reported as 3.59% and 2.19% and the “Population Hoechst High Intensity Objects (%)” value [1] is reported as 0.28% and 0%. The “Population Membrane Permeable-Phenotype (%)” value [1] was 0%, the “Population Mitochondria Different-Phenotype (%)” value [1] was 33.33% and 20% and the “Population Mitotic Cells (%)” value [1] was 89.61% and 88.71%. For the same molecule, the “Population Normal (%)” value [1] was 99.72% and 100%, the “Population Pyknosed Nuclei (%)” value [1] was 42.54% and 90.51% and the “Population Tubulin-Different-Phenotype (%)” value [1] was 9.74% and 20%. The “Total Cell Count” value [1] was 363 and 137, the “Population Apoptotic (%)” value [2] was 15.64% and 14.06% and the “Population Fragmented Nuclei (%)” value [2] was 1.78% and 2.96%. For the same molecule, the “Population Hoechst High Intensity Objects (%)” value [2] was 0.44% and 0%, the “Population Membrane Permeable-Phenotype (%)” value [2] was 2.38% and 0% and the “Population Mitochondria Different-Phenotype (%)” value [2] was 42.86% and 33.33%. The “Population Mitotic Cells (%)” value [2] was 84.36% and 85.94%, the “Population Normal (%)” value [2] was 99.56% and 100% and the “Population Pyknosed Nuclei (%)” value [2] was 79.56% and 94.81%. The “Population Tubulin-Different-Phenotype (%)” value [2] was 78.57% and 100%, the “Total Cell Count” value [2] was 226 and 135 and the “Population Apoptotic (%)” value [3] was 16.36% and 12.04%. For the same molecule, the “Population Fragmented Nuclei (%)” value [3] was 2.54% and 2.07%, the “Population Healthy Nuclei (%)” value [3] was 62.58% and 23.45% and the “Population Hoechst High Intensity Objects (%)” value [3] was 0.21% and 0.68%. The “Population Membrane Permeable-Phenotype (%)” value [3] was 1.35% and 0%, the “Population Mitochondria Different-Phenotype (%)” value [3] was 20.61% and 26.47% and the “Population Mitotic Cells (%)” value [3] was 83.64% and 87.96%. For the same molecule, the “Population Normal (%)” value [3] was 99.79% and 99.32%, the “Population Pyknosed Nuclei (%)” value [3] was 34.88% and 74.48% and the “Population Tubulin-Different-Phenotype (%)” value [3] was 23.31% and 17.65%. For the same molecule, the “Population Apoptotic (%)” value [4] was 46.71% and 55.88%, the “Population Fragmented Nuclei (%)” value [4] was 1.42% and 2.05% and the “Population Hoechst High Intensity Objects (%)” value [4] was 1.85% and 0.68%. The “Population Membrane Permeable-Phenotype (%)” value [4] was 0% and 14.29%, the “Population Mitochondria Different-Phenotype (%)” value [4] was 78.57% and 57.14% and the “Population Mitotic Cells (%)” value [4] was 53.29% and 44.12%. The “Population Normal (%)” value [4] was 98.15% and 99.32%, the “Population Pyknosed Nuclei (%)” value [4] was 78.77% and 93.15% and the “Population Tubulin-Different-Phenotype (%)” value [4] was 92.86% and 85.71%. For the same molecule, the “Total Cell Count” value [4] was 216 and 147, the “Population Apoptotic (%)” value [5] was 12.5% and 24.62% and the “Population Fragmented Nuclei (%)” value [5] was 3.19% and 2.61%. For the same molecule, the “Population Healthy Nuclei (%)” value [5] was 82.92% and 54.9%, the “Population Hoechst High Intensity Objects (%)” value [5] was 0% and 1.29% and the “Population Membrane Permeable-Phenotype (%)” value [5] was 4.07% and 0%. The “Population Mitochondria Different-Phenotype (%)” value [5] was 28.52% and 35.71%, the “Population Mitotic Cells (%)” value [5] was 87.5% and 75.38% and the “Population Normal (%)” value [5] was 100% and 98.71%. For the same molecule, the “Population Apoptotic (%)” value [6] was 59.7% and 87.84%, the “Population Fragmented Nuclei (%)” value [6] was 1.25% and 4.94% and the “Population Hoechst High Intensity Objects (%)” value [6] was 2.44% and 0%. The “Population Membrane Permeable-Phenotype (%)” value [6] was 0.97% and 0%, the “Population Mitochondria Different-Phenotype (%)” value [6] was 87.38% and 100% and the “Population Normal (%)” value [6] was 97.56% and 100%. For the same molecule, the “Population Pyknosed Nuclei (%)” value [6] was 55.83% and 91.36%, the “Population Tubulin-Different-Phenotype (%)” value [6] was 73.79% and 100% and the “Total Cell Count” value [6] was 246 and 162.
`N#Cc1c(Oc2cccc(OS(=O)(=O)CCCC(F)(F)F)c2)cccc1C(F)(F)F` was tested, and the “Population Apoptotic (%)” value [1] was 35% and 63%, the “Population Fragmented Nuclei (%)” value [1] was 4% and 6% and the “Population Healthy Nuclei (%)” value [1] was 86% and 75%. For the same molecule, the “Population Hoechst High Intensity Objects (%)” value [1] was 5% and 11%, the “Population Membrane Permeable-Phenotype (%)” value [1] was 0% and the “Population Mitochondria Different-Phenotype (%)” value [1] was 46% and 60%. For the same molecule, the “Population Mitotic Cells (%)” value [1] was 65% and 36%, the “Population Normal (%)” value [1] was 94% and 88% and the “Population Pyknosed Nuclei (%)” value [1] was 8% and 17%. The “Population Tubulin-Different-Phenotype (%)” value [1] was 38% and 28%, the “Total Cell Count” value [1] was 490 and 349 and the “Population Apoptotic (%)” value [2] was 42% and 44%. The “Population Fragmented Nuclei (%)” value [2] was 8% and 6%, the “Population Healthy Nuclei (%)” value [2] was 65% and 64% and the “Population Membrane Permeable-Phenotype (%)” value [2] was 0%. For the same molecule, the “Population Mitochondria Different-Phenotype (%)” value [2] was 74% and 81%, the “Population Mitotic Cells (%)” value [2] was 57% and 55% and the “Population Normal (%)” value [2] was 89% and 59%. For the same molecule, the “Population Pyknosed Nuclei (%)” value [2] was 25% and 28%, the “Population Tubulin-Different-Phenotype (%)” value [2] was 65% and 58% and the “Total Cell Count” value [2] was 290 and 318. For the same molecule, the “Population Apoptotic (%)” value [3] was 28% and 60%, the “Population Fragmented Nuclei (%)” value [3] was 10% and 8% and the “Population Healthy Nuclei (%)” value [3] was 77% and 81%. The “Population Hoechst High Intensity Objects (%)” value [3] was 3% and 9%, the “Population Membrane Permeable-Phenotype (%)” value [3] was 0% and the “Population Mitochondria Different-Phenotype (%)” value [3] was 34% and 48%. For the same molecule, the “Population Mitotic Cells (%)” value [3] was 71% and 40%, the “Population Normal (%)” value [3] was 96% and 90% and the “Population Pyknosed Nuclei (%)” value [3] was 12% and 9%. The “Population Tubulin-Different-Phenotype (%)” value [3] was 26% and 20%, the “Total Cell Count” value [3] was 654 and 412 and the “Population Apoptotic (%)” value [4] was 43% and 45%. For the same molecule, the “Population Fragmented Nuclei (%)” value [4] was 9% and 10%, the “Population Healthy Nuclei (%)” value [4] was 77% and 61% and the “Population Membrane Permeable-Phenotype (%)” value [4] was 0%. For the same molecule, the “Population Mitochondria Different-Phenotype (%)” value [4] was 66% and 68%, the “Population Mitotic Cells (%)” value [4] was 56% and 54% and the “Population Normal (%)” value [4] was 86% and 52%. For the same molecule, the “Population Pyknosed Nuclei (%)” value [4] was 13% and 27%, the “Population Tubulin-Different-Phenotype (%)” value [4] was 56% and 41% and the “Total Cell Count” value [4] was 338 and 312. For the same molecule, the “Population Apoptotic (%)” value [5] was 20% and 56%, the “Population Fragmented Nuclei (%)” value [5] was 13% and 12% and the “Population Healthy Nuclei (%)” value [5] was 81% and 82%. The “Population Hoechst High Intensity Objects (%)” value [5] was 1% and 5%, the “Population Membrane Permeable-Phenotype (%)” value [5] was 1% and 0% and the “Population Mitochondria Different-Phenotype (%)” value [5] was 21% and 23%. For the same molecule, the “Population Mitotic Cells (%)” value [5] was 79% and 43%, the “Population Normal (%)” value [5] was 98% and 94% and the “Population Pyknosed Nuclei (%)” value [5] was 5%. The “Population Tubulin-Different-Phenotype (%)” value [5] was 15% and 13%, the “Total Cell Count” value [5] was 986 and 568 and the “Population Apoptotic (%)” value [6] was 44% and 58%. For the same molecule, the “Population Fragmented Nuclei (%)” value [6] was 11%, the “Population Healthy Nuclei (%)” value [6] was 78% and 69% and the “Population Membrane Permeable-Phenotype (%)” value [6] was 0%. The “Population Mitochondria Different-Phenotype (%)” value [6] was 44% and 47%, the “Population Mitotic Cells (%)” value [6] was 55% and 41% and the “Population Normal (%)” value [6] was 94% and 75%. The “Population Pyknosed Nuclei (%)” value [6] was 10% and 18%, the “Population Tubulin-Different-Phenotype (%)” value [6] was 29% and 23% and the “Total Cell Count” value [6] was 464 and 363.
`Cc1ccc(-c2c(C(=O)CF)n(CCCO)c3ncnc(N)c23)cc1` was tested, and the “Population Apoptotic (%)” value [1] was 10.53% and 14.63%, the “Population Fragmented Nuclei (%)” value [1] was 2.38% and 4.08% and the “Population Hoechst High Intensity Objects (%)” value [1] was 0%. For the same molecule, the “Population Membrane Permeable-Phenotype (%)” value [1] was 0% and 5.56%, the “Population Mitotic Cells (%)” value [1] was 89.47% and 85.37% and the “Population Normal (%)” value [1] was 100%. The “Population Pyknosed Nuclei (%)” value [1] was 38.78% and 83.67%, the “Total Cell Count” value [1] was 294 and 147 and the “Population Apoptotic (%)” value [2] was 9.68% and 15.93%. For the same molecule, the “Population Fragmented Nuclei (%)” value [2] was 5.7% and 4.44%, the “Population Hoechst High Intensity Objects (%)” value [2] was 0.33% and 0% and the “Population Membrane Permeable-Phenotype (%)” value [2] was 1.91% and 0%. The “Population Mitochondria Different-Phenotype (%)” value [2] was 38.22% and 25%, the “Population Mitotic Cells (%)” value [2] was 90.32% and 84.07% and the “Population Normal (%)” value [2] was 99.67% and 100%. For the same molecule, the “Population Pyknosed Nuclei (%)” value [2] was 41.61% and 83.7%, the “Population Tubulin-Different-Phenotype (%)” value [2] was 17.83% and 37.5% and the “Total Cell Count” value [2] was 299 and 135. The “Population Apoptotic (%)” value [3] was 6.73% and 15.13%, the “Population Fragmented Nuclei (%)” value [3] was 3.4% and 2.5% and the “Population Hoechst High Intensity Objects (%)” value [3] was 0%. The “Population Membrane Permeable-Phenotype (%)” value [3] was 2.86% and 0%, the “Population Mitochondria Different-Phenotype (%)” value [3] was 14.57% and 8.11% and the “Population Mitotic Cells (%)” value [3] was 93.27% and 84.87%. The “Population Normal (%)” value [3] was 100%, the “Population Tubulin-Different-Phenotype (%)” value [3] was 10.86% and 5.41% and the “Total Cell Count” value [3] was 470 and 160. The “Population Apoptotic (%)” value [4] was 19.61% and 24.07%, the “Population Fragmented Nuclei (%)” value [4] was 2.25% and 2.94% and the “Population Healthy Nuclei (%)” value [4] was 74.77% and 33.53%. For the same molecule, the “Population Hoechst High Intensity Objects (%)” value [4] was 0%, the “Population Membrane Permeable-Phenotype (%)” value [4] was 0.9% and 0% and the “Population Mitotic Cells (%)” value [4] was 80.39% and 75.93%. The “Population Normal (%)” value [4] was 100%, the “Population Pyknosed Nuclei (%)” value [4] was 22.97% and 63.53% and the “Population Tubulin-Different-Phenotype (%)” value [4] was 24.4% and 8.77%. The “Total Cell Count” value [4] was 444 and 170, the “Population Fragmented Nuclei (%)” value [5] was 1.92% and 2.58% and the “Population Healthy Nuclei (%)” value [5] was 88.16% and 57.22%. For the same molecule, the “Population Hoechst High Intensity Objects (%)” value [5] was 0%, the “Population Membrane Permeable-Phenotype (%)” value [5] was 5.14% and 2.7% and the “Population Mitochondria Different-Phenotype (%)” value [5] was 13.34% and 21.62%. For the same molecule, the “Population Mitotic Cells (%)” value [5] was 97.67% and 83.33%, the “Population Normal (%)” value [5] was 100% and the “Population Apoptotic (%)” value [6] was 7.29% and 16.44%. The “Population Fragmented Nuclei (%)” value [6] was 3.41% and 2.51%, the “Population Healthy Nuclei (%)” value [6] was 87.23% and 60.8% and the “Population Hoechst High Intensity Objects (%)” value [6] was 0%. For the same molecule, the “Population Membrane Permeable-Phenotype (%)” value [6] was 3.58% and 0.83%, the “Population Mitochondria Different-Phenotype (%)” value [6] was 25.47% and 33.88% and the “Population Mitotic Cells (%)” value [6] was 92.71% and 83.56%. The “Population Normal (%)” value [6] was 100%.
